# CXCR6 inh: CXCR6 receptor inhibitors, primary screen, cell-based, beta-arrestin, luminescence, CHO-K1 PathHunter, 1536-well. inhibition, % at 20 µM. 360,000 compounds, 0.36% hits. C-X-C chemokine receptor type 6 (Homo sapiens), O00574; in the data active = inhibition above about 34%, passing the limit was not always enough;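 note: antagonist mode with CXCL16 agonist at 10 nM final; 0% = 10 nM CXCL16 with DMSO and 100% = unstimulated wells without agonist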
# Target sequence (O00574 whole entry, looked up): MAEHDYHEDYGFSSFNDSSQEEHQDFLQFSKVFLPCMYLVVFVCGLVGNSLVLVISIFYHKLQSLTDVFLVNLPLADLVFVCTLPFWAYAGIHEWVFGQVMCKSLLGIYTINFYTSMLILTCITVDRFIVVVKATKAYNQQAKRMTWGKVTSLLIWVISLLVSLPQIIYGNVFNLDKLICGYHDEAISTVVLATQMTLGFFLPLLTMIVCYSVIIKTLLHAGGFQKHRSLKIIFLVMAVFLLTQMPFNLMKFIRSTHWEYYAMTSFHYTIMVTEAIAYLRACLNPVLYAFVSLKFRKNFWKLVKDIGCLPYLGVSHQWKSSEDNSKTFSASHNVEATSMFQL
# APJ ag: agonists of human apelin receptor APJ, primary screen, CHO-K1 cells, PathHunter beta-arrestin, luminescence | activation, % at 20 µM | 0% DMSO wells, 100% apelin | 330,000 compounds, 0.11% hits | P35414;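 active = activation more than six SD over the plate average, tested at 20 µM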;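 note: 0% = DMSO alone and 100% = apelin-13 at 10 nM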
#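 Test system: CHO-K1 APJ beta-arrestin complementation cell line. Amount: cell density 1000 per well. Controls: DMSO negative, 10 nM Apelin-13 positive. Signal: luminescent beta-gal fragment complementation, chemiluminescent substrate. Read-out basis: agonist-driven arrestin binding to APJ. Timing: compound stimulation 90 min at 25 °C, detection 60 min.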
# APJ antag: antagonists of human apelin receptor APJ, primary screen, CHO-K1 cells, beta-arrestin complementation, luminescence; P35414; inhibition, % at 20 µM; 330,000 compounds, 0.32% hits; AID 2521, 2010;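 active = inhibition above about 40% at 20 µM, limit read from the data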;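 note: cells challenged with 10 nM apelin-13 agonist together with compound; plate controls were apelin-13 plus DMSO wells for no effect and DMSO wells lacking apelin-13 for full effect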
# CCR6 antag: CCR6 receptor antagonists, primary screen, cell-based, CHO-K1, luminescence, beta-arrestin, uHTS; C-C chemokine receptor type 6 (Homo sapiens), P51684; CHO-K1 CCR6 PathHunter beta-arrestin, CCL20-stimulated; inhibition, % at 20 µM; 340,000 compounds, 0.49% hits; AID 493098, 2011;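 active = compounds whose inhibition of the agonist-driven luminescence signal at 20 µM reaches about 50%, limit read from the data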;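 note: cells stimulated with CCL20 at 14 nM final; plate controls were DMSO with CCL20 for no effect and DMSO without agonist for full effect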
# m5-HT2A agonist: mouse Htr2a agonists via beta-arrestin recruitment, primary screen, cell-based, luminescence. CHO-K1 mHTR2A beta-arrestin complementation; percent of 30 µM serotonin response. activation, % at 7.6 µM. 360,000 compounds, 0.66% hits. AID 624169, 2012;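 active = activation above a run cutoff, the mean activation of all tested compounds plus 3 SD, cut at about 14% in these data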;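 note: 0% = plate median of compound wells and 100% = 30 µM serotonin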
# EBI2 block: EBI2 receptor antagonists, beta-arrestin recruitment, primary screen, cell-based, luminescence, 7a,25-OHC stimulation, uHTS; 7a,25-OHC stimulated; inhibition, % at 5 µM; G-protein coupled receptor 183 (Homo sapiens), P32249; 360,000 compounds, 0.81% hits; AID 651636, 2012; in the data active = inhibition above about 38%;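 note: enzyme fragment complementation signal reports receptor beta-arrestin coupling in cells; 0% = agonist plus DMSO wells and 100% = wells without agonist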
# The depositor's hits bear a star; / = not tested or not shown. A selection: hits, their analogues and other compounds. The true share with any hit is near 2.1%.
SMILES,CXCR6 inh,APJ ag,APJ antag,CCR6 antag,m5-HT2A agonist,EBI2 block
CCOC(=O)Cc1csc(Nc2c(C)n(C)n(-c3ccccc3)c2=O)n1,9.3,0.9,11.4,69.2*,0.7,-9.2
O=[N+]([O-])c1cc(CN2CCN(c3ccccc3)CC2)c(O)c2ncccc12,56.0*,-2.5,-1.6,75.4*,-4.1,17.1
O=C(/C=C/c1ccccc1)c1cc(Br)ccc(=O)c1O,18.8,-4.0,23.7,59.2*,1.6,-2.7
OCC1(CO)COC(c2ccccc2)=N1,10.0,-4.0,15.5,3.1,4.8,6.7
O=S(=O)(c1ccc2c(c1)C(O)c1ccccc1CC2)C(F)(F)F (centres undefined),-5.8,-1.2,-17.4,16.3,0.4,-2.6
COCCNc1nc(NCC2CCCCC2)c2sc(-c3ccccc3)cc2n1,-3.4,/,/,/,-3.1,29.3
Cc1ccc(O)c(C2=NNC(c3ccc(Cl)cc3)C2)c1 (centres undefined),17.2,-3.6,70.3*,18.4,-5.6,1.9
CC(C)(C)N1CC(c2nc3ccccc3n2Cc2ccccc2)CC1=O (centres undefined),39.8,0.9,-1.9,-0.3,0.7,-11.8
CNC(C)C(=O)NC(C(=O)NC(C)C(=O)NNc1ccccc1)C(C)C (centres undefined),-4.7,/,/,/,0.6,-8.6
O=C(Nc1cccc([N+](=O)[O-])c1)Nc1cccc([N+](=O)[O-])c1,23.3,-4.3,16.1,35.8,0.7,8.0
O=S1(=O)C=C(Sc2nc3cc(Cl)ccc3o2)c2ccccc21,55.6*,-6.0,24.0,73.9*,-3.1,14.5
CCC(c1nnnn1-c1c(C)cccc1C)N1CCN(CC)CC1 (centres undefined),6.4,/,/,/,-0.4,-3.4
Cc1ccc2c(c1)N(CCCC(=O)Nc1cccc(C(F)(F)F)c1)C(=O)CO2,-9.7,1.5,16.2,-1.9,-14.3,-8.5
Cc1ccc(NC(=O)COC(=O)c2ccc[n+]([O-])c2)c(Br)c1,-1.7,-1.7,7.3,6.2,-0.2,-4.1
CC1CCc2c(sc(NC(=O)c3ccc(-c4ccccc4[N+](=O)[O-])o3)c2C#N)C1 (centres undefined),33.3,-7.0,24.0,58.2*,-1.4,28.2
Oc1ccc(N=Nc2nc(-c3ccccc3)c(-c3ccccc3)[nH]2)cc1,53.2*,-8.4,54.0*,67.0*,4.2,41.8
CN1CCN(c2ccc([N+](=O)[O-])cc2C(=O)c2ccc(Br)cc2)CC1,-1.8,-3.7,7.8,17.6,-8.5,6.6
O=C(Nc1cc(Cl)cc2c1-c1ccc(Cl)cc1C2O)C(Cl)Cl (centres undefined),-0.6,/,/,29.8,6.2,44.1*
CC(c1c(O)c2ccccc2[nH]c1=O)C1(C)CCC(O)C(C)(C)O1 (centres undefined),-2.6,-3.6,2.8,3.4,4.7,-0.8
O=C(NC(=S)Nc1cccnc1)c1cccc(Br)c1,20.2,-3.0,11.1,57.8*,0.9,0.5
Cc1ccc(NC2=C/C(=N\S(=O)(=O)c3cccs3)c3ccccc3C2=O)c(C)c1,33.1,-5.9,23.6,59.1*,-4.8,25.6
CCOC(=O)c1sc(NC(=O)C2CCCCC2)nc1C,6.2,-1.4,6.1,6.2,-5.6,6.2
N#CC(=C1CCCC1)c1nc(-c2ccccc2O)cs1,5.5,-3.2,-8.6,16.6,0.8,65.0*
CC1=NNC(=O)/C1=C\c1cn(-c2ccccc2)nc1-c1ccc(Cl)cc1,-4.0,38.0*,-27.4,-11.2,9.4,90.9*
CCOC(=O)N1CCC(n2c(=S)[nH]c3cc(OCC)c(OCC)cc3c2=O)CC1,-3.5,-1.6,12.3,7.3,3.5,59.6*
CC(NC(=O)c1ccc(Cl)cc1)c1nnc(SCC(=O)NC2=NCCS2)n1C (centres undefined),-3.7,-1.2,-2.2,1.9,-1.9,-3.2
FC(F)(F)c1cccc(NC(=S)Nc2ccc(Cl)cc2Cl)c1,-9.7,0.2,-6.7,4.8,1.2,-4.4
O=C(Cn1ccc2ccccc2c1=O)Nc1ccc2c(c1)OCO2,-6.2,-5.2,-4.8,69.1*,-4.5,-8.2
